Series [1] has as its system Mus musculus. Kind of series: […] in po dosed mouse brain assessed as activation in HA release measured after 90 mins. The conditions noted are these: 1.5 h. It is filed as functional.
A further series has as its target Histamine H3 receptor (Homo sapiens, UniProt Q9Y5N1). Put plainly: Displacement of [125I]Iodoproxyfan from recombinant human histamine H3 receptor expressed in CHOK1 cell membranes after 90 mins. Summed up: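 Membranes of CHO-K1 cells expressing hH3R were incubated 90 min at 25 °C, shaken at 250 rpm, with [125I]iodoproxyfan (16–50 pM) and test compound. Nonspecific binding was defined with 1 μM imetit. Separation by filtration on PEI-treated GF/B filters. Ki obtained from IC50 by Cheng-Prusoff.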
In general terms: Displacement assays read how much labelled ligand stays bound in the presence of the test substance.

Series [2] has as its system Mus musculus. Kind of series: Anticonvulsant activity in CF-1 albino mouse assessed as protection against maximal electroshock-induced seizures at 30 mg/kg, ip after 0.5 hrs. It is filed as functional, organism-based. In outline:
(§1)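 Male CF-1 albino mice received compound i.p. as a suspension in 0.5% methylcellulose (30, 100 or 300 mg/kg). Maximal electroshock seizure test read 0.5 h and 4 h after dosing. Result given as animals protected/animals tested.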
In general terms: The maximal electroshock test induces tonic seizures with an electrical stimulus.

Series [3] concerns Mus musculus. Kind of series: Anticonvulsant activity in CF-1 albino mouse assessed as protection against maximal electroshock-induced seizures at 30 mg/kg, ip after 4 hrs. It is filed as functional, organism-based. In outline: as §1
Series [4] has as its system Mus musculus. Put plainly: Anticonvulsant activity in CF-1 albino mouse assessed as protection against maximal electroshock-induced seizures at 100 mg/kg, ip after 0.5 hrs. It is filed as functional, organism-based. In outline:
as §1

Series [5] concerns Mus musculus. Kind of series: Anticonvulsant activity in CF-1 albino mouse assessed as protection against maximal electroshock-induced seizures at 100 mg/kg, ip after 4 hrs. It is filed as functional, organism-based. In outline: as §1
Series [6] deals with Mus musculus. Kind of series: Anticonvulsant activity in CF-1 albino mouse assessed as protection against maximal electroshock-induced seizures at 300 mg/kg, ip after 0.5 hrs. Type of series: functional, organism-based. In outline:
as §1

Series [7] concerns Mus musculus. Put plainly: Anticonvulsant activity in CF-1 albino mouse assessed as protection against subcutaneous pentetrazole-induced seizures at 30 mg/kg, ip after 0.5 hrs. Type of series: functional, organism-based.
In series [8] the test system is Mus musculus. Kind of series: Anticonvulsant activity in CF-1 albino mouse assessed as protection against subcutaneous pentetrazole-induced seizures at 30 mg/kg, ip after 4 hrs. It is filed as functional, organism-based.
Series [9] has as its system Mus musculus. Put plainly: Anticonvulsant activity in CF-1 albino mouse assessed as protection against subcutaneous pentetrazole-induced seizures at 100 mg/kg, ip after 0.5 hrs. Type of series: functional, organism-based.
The subject of series [10] is Mus musculus. Kind of series: Anticonvulsant activity in CF-1 albino mouse assessed as protection against subcutaneous pentetrazole-induced seizures at 100 mg/kg, ip after 4 hrs. It is filed as functional, organism-based.
Series [11] relates to Mus musculus. Put plainly: Neurotoxicity in CF-1 albino mouse assessed as unable to grasp at 100 mg/kg, ip after 0.5 hrs by rotarod test. It is filed as toxicity, organism-based. The note with it: in vivo. Summed up:
(§2)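 Anticonvulsant Screening Program (NINDS) Phase 1 neurotoxicity screen in male albino CF-1 mice. Compounds were given i.p. as suspensions in 0.5% methylcellulose at 30, 100 and/or 300 mg/kg, and animals were observed 0.5 h and 4 h after dosing. The rotarod test was scored as number of animals showing toxicity over number tested, with the kind of toxicity recorded: inability to grasp rotorod, death, diarrhea, continuous seizure activity, loss of righting reflex, myoclonic jerks or tremors.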
On the technique in general: In the rotarod test animals must keep their balance on a rotating rod.

For series [12], the system named is Mus musculus. Kind of series: Neurotoxicity in CF-1 albino mouse at 30 mg/kg, ip after 4 hrs by rotarod test. It is filed as toxicity, organism-based. The conditions noted are these: in vivo. Summed up:
(§3)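 Male CF-1 mice were dosed i.p. with compound suspended in 0.5% methylcellulose (30, 100 or 300 mg/kg). Neurotoxicity was scored by rotarod 0.5 h and 4 h after dosing, as animals showing toxicity/animals tested. Type of toxicity was noted, e.g. inability to grasp the rod, tremors, death.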

Series [13] deals with Mus musculus. Kind of series: Neurotoxicity in CF-1 albino mouse at 100 mg/kg, ip after 4 hrs by rotarod test. The conditions noted are these: in vivo. It is filed as toxicity, organism-based. Summed up:
as §3

In series [14] the test system is Mus musculus. Kind of series: Neurotoxicity in CF-1 albino mouse at 300 mg/kg, ip after 4 hrs by rotarod test. It is filed as toxicity, organism-based. The note with it: in vivo. In outline:
as §2

Series [15] can be described thus: Lipophilicity of compound by RP-TLC analysis. Type of series: physicochemical. The conditions noted are these: methanol:acetic acid:water. Summed up:
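Reversed-phase TLC on RP-18 plates with methanol:acetic acid:water mobile phase (acid constant at 10%, methanol 85–55% in 5% steps). Spots visualised with iodine. RM values were derived from Rf and extrapolated to zero methanol to give RM0.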

Series [16] concerns Mus musculus. Kind of series: Neurotoxicity in CF-1 albino mouse assessed as death at 300 mg/kg, ip after 0.5 hrs by rotarod test. The conditions noted are these: in vivo.
Series [17] is described as follows: Drug level in pooled human liver microsomes treated with 50 uM 1-(5-(4-(tert-Pentyl)phenoxy)pentyl)azepane hydrogen oxalate after 2 hrs in presence of NADPH by LC/MS analysis. Type of series: ADME, microsome. Summed up: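 Pooled human liver microsomes (1 mg/ml) in 0.1 M Tris-HCl pH 7.4 with compound at 50 μM. After 5 min preincubation at 37 °C, reaction was started with NADPH regeneration system and run 2 h at 37 °C. Stopped with cold methanol and centrifuged. Supernatant analysed by UPLC-ESI tandem quadrupole MS.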

For series [18], the system named is Mus musculus. Kind of series: Anticonvulsant activity in CF-1 albino mouse assessed as protection against subcutaneous pentetrazole-induced seizures at 300 mg/kg, ip after 0.5 hrs. It is filed as functional, organism-based.
The subject of series [19] is Mus musculus. Put plainly: Anticonvulsant activity in CF-1 albino mouse assessed as protection against subcutaneous pentetrazole-induced seizures at 300 mg/kg, ip after 4 hrs. Type of series: functional, organism-based.
Series [20] relates to Mus musculus. Kind of series: Neurotoxicity in CF-1 albino mouse assessed as death at 100 mg/kg, ip after 4 hrs by rotarod test. Type of series: toxicity, organism-based. The note with it: in vivo. Summed up: as §2
For series [21], the system named is Mus musculus. Kind of series: Neurotoxicity in CF-1 albino mouse assessed as death at 300 mg/kg, ip after 4 hrs by rotarod test. Type of series: toxicity, organism-based. The conditions noted are these: in vivo. Summed up:
as §2

In series [22] the test system is Mus musculus. Kind of series: Neurotoxicity in CF-1 albino mouse at 100 mg/kg, ip after 0.5 hrs by rotarod test. The note with it: in vivo. It is filed as toxicity, organism-based. In outline:
as §2

Active and inactive are the calls of the source. The rule behind the calls is not given here.

Sequence of Histamine H3 receptor (Q9Y5N1 whole entry): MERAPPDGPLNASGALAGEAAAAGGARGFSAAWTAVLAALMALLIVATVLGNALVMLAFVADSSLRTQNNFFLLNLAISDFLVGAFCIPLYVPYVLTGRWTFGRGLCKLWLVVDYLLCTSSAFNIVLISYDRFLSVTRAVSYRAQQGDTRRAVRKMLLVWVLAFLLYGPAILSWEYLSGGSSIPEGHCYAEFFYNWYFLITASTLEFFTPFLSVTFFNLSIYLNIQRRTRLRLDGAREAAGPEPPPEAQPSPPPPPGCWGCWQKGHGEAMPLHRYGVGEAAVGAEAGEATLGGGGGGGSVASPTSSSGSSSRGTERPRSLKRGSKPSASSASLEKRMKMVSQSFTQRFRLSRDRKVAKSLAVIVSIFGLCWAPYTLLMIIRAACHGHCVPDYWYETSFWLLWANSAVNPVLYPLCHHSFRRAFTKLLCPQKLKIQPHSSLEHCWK

Turning to `Clc1ccc(CCCOCCCN2CCCCC2)cc1` [PITOLISANT], in the series with Mus musculus [1], the ED50 turned out to be 1.5 mg/kg.

As for `CCC(C)(C)c1ccc(OCCCCCCCN2CCCCC2)cc1.O=C(O)C(=O)O`, on Histamine H3 receptor, the Ki worked out at 55 nM. Also, the result in the series on Mus musculus [2], in the series with Mus musculus [3], with Mus musculus [5], with Mus musculus [7], in the series on Mus musculus [8] and with Mus musculus [9] was inactive. In addition, the result in the series on Mus musculus [10] was inactive. Further, the outcome in the series with Mus musculus [4] and in the series on Mus musculus [6] was Active. Also, the Activity entry with Mus musculus [11] is recorded as “Toxic”; in the series on Mus musculus [12], “Non-Toxic”; with Mus musculus [13] it was “Non-Toxic”; in the series with Mus musculus [14], “Non-Toxic”; in the series with Mus musculus [16], “Toxic”. Further, the Rm in series [15] was determined as 2.624.

`CC(CO)c1ccc(OCCCCCN2CCCCCC2)cc1` (centres undefined): the Drug uptake entry in series [17] is recorded as “Active”.

As for `CCC(C)(C)c1ccc(OCCCCCCCCN2CCC(C)CC2)cc1.O=C(O)C(=O)O`, the Ki on Histamine H3 receptor was found to be 308 nM. For the same compound, the result with Mus musculus [2], with Mus musculus [5] and in the series with Mus musculus [6] was Active. The outcome in the series on Mus musculus [3], in the series with Mus musculus [7], with Mus musculus [8], in the series with Mus musculus [9], in the series on Mus musculus [10] and with Mus musculus [18] was inactive. Besides, the outcome in the series on Mus musculus [19] was inactive. Further, the Activity entry in the series with Mus musculus [11], with Mus musculus [20], in the series on Mus musculus [21], in the series on Mus musculus [22] and in the series on Mus musculus [16] was “Toxic” each time.

Broadly, the ED50 is the dose at which the effect has come halfway, by size or by number of responders. A word on the Ki: it is a dissociation constant, usually derived from enzyme kinetics or from competition with a known ligand.
